Apaf-1 inh: inhibitors of human Apaf-1 apoptosome, primary screen, biochemical, DEVD-Rh110 fluorescence, uHTS; 330,000 tested, 0.71% active; reconstituted apoptosome caspase-3 activity; inhibition, % at 20 µM; active = inhibition of at least 40% at 20 µM;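 also: plate controls were DMSO wells for no effect and DEVD-CHO caspase inhibitor wells for full effect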
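Material: reconstituted apoptosome with Apaf-1, cytochrome c, caspase-9, procaspase-3, dATP; medium: pH 7.5 Hepes buffer with CHAPS, BSA, DTT; also added: cytochrome c and DEVD-Rh110 substrate; timing: 30 min plus 50 min, RT; signal: Rh110 fluorescence intensity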
PAFAH2 FP inh: PAFAH2 enzyme inhibitors, primary screen, biochemical, fluorescence polarization, human | Platelet-activating factor acetylhydrolase 2, cytoplasmic (Homo sapiens), Q99487 | recombinant PAFAH2, FP-rhodamine activity probe | inhibition, % at 3.39 µM | 340,000 tested, 0.99% active | AID 492956, 2010;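 active = inhibition above the mean over all tested compounds plus 3 SD, cut at about 30% in these data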;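 also: inhibitors block probe labeling of enzyme so polarization drops; 0% = enzyme with DMSO and 100% = wells lacking PAFAH2 protein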
PAFAH1B2 inh: PAFAH1B2 enzyme inhibitors, primary screen, biochemical, fluorescence polarization, human. recombinant PAFAH1B2, FP-rhodamine activity probe. inhibition, % at 3.39 µM. Platelet-activating factor acetylhydrolase IB subunit alpha2 (Homo sapiens), P68402. 340,000 tested, 1.2% active;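 active = inhibition above the mean of all tested compounds plus 3 SD, cut at about 24% in these data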;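 also: 0% = enzyme with DMSO and 100% = wells lacking PAFAH1B2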
TDP2 absorb: human TDP2 enzyme inhibitors, primary screen, biochemical, epi absorbance, recombinant enzyme | AID 720702, 2013 | T5PNP hydrolysis, p-nitrophenol absorbance 415 nm | 370,000 tested, 0.34% active | inhibition, % at 12.8 µM;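 active = inhibition above the mean of all tested compounds plus 3 SD, set per campaign, cut at about 25% in these data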;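 also: 0% = DMSO with enzyme and 100% = buffer with substrate but no TDP2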
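Incubation: 2 h at 37 °C; Test system: recombinant human TDP2; Quantity: enzyme 120 nM; Read-out basis: percent inhibition; Medium: 50 mM Tris-HCl pH 7.5 with Mg2+, KCl, DTT, BSA; Repeats: single replicate; Compound: 12.8 µM single point, 1% DMSO; Signal: epi absorbance; Reagent: 5 mM T5PNP chromogenic substrate; Benchmarks: no-enzyme high, DMSO-plus-enzyme low.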
PAFAH1B3 FP inh: PAFAH1B3 enzyme inhibitors, primary screen, biochemical, fluorescence polarization, human; Platelet-activating factor acetylhydrolase IB subunit alpha1 (Homo sapiens), Q15102; recombinant PAFAH1B3, FP-rhodamine probe; inhibition, % at 3.39 µM; 340,000 tested, 0.28% active; AID 492972, 2010;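 active = inhibition above the screen-wide average of all tested compounds plus 3 SD, cut at about 25% in these data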;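 also: 0% = enzyme with DMSO only and 100% = wells lacking PAFAH1B3 protein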
PAFAH2 FP conf: PAFAH2 enzyme inhibitors, confirmation, biochemical, fluorescence polarization, human; shares compounds with PAFAH2 FP inh; inhibition, % at 3.39 µM; recombinant PAFAH2, FP-rhodamine activity probe; 2,300 tested, 65% active;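 active = mean inhibition over three repeats above a set limit taken from the earlier primary screen, cut at about 30% in these data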;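 also: inhibitor blocks binding of rhodamine activity probe so polarization falls; 0% = enzyme with DMSO and 100% = wells lacking PAFAH2 protein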
Starred values were filed as active, the others as inactive. Rows were chosen to be rich in hits. Some 2.3% of all compounds tested hit in one or more screens of this group.

Screening O=C(COC(=O)c1ccc2c(c1)OCO2)NCc1ccc(Cl)cc1 returned Apaf-1 inh 9.5, PAFAH2 FP inh 43.6*, PAFAH1B2 inh 9.6, TDP2 absorb 6.9, PAFAH1B3 FP inh 4.5 and PAFAH2 FP conf 40.1*.
Screening CC(C)CCNC(=O)C1CCN(c2cncnc2)CC1 returned TDP2 absorb -0.4.
Screening Oc1ccccc1/C=N/NC(=S)NC1CC2CCC1C2 (stereo unspecified) returned Apaf-1 inh 2.8, PAFAH2 FP inh 60.2*, PAFAH1B2 inh 11.0, TDP2 absorb 9.5, PAFAH1B3 FP inh 5.8 and PAFAH2 FP conf 28.3.
`Cc1ccccc1N1CCN(S(=O)(=O)c2ccc3c(c2)n(C)c(=O)c(=O)n3C)CC1` gave TDP2 absorb -0.8.
COc1cc(/C=C2\C(=O)ON=C2c2ccccc2)cc(Br)c1O was read as Apaf-1 inh 6.5, PAFAH2 FP inh 59.1*, PAFAH1B2 inh 1.9, TDP2 absorb 6.2, PAFAH1B3 FP inh -6.5 and PAFAH2 FP conf 61.0*.
`CC1=NOC(=O)/C1=C\c1ccc(-c2cccc(Cl)c2)o1` gave Apaf-1 inh 28.1, PAFAH2 FP inh 31.3*, PAFAH1B2 inh 8.8, PAFAH1B3 FP inh 8.0 and PAFAH2 FP conf 22.6.
Screening COC(=O)[C@H](CC(C)C)N(Cc1cn(Cc2ccc(C)cc2)nn1)S(=O)(=O)c1ccc(F)cc1Br returned TDP2 absorb -7.2.
Screening Cc1ccc(NC(=O)COC(=O)c2cc(Cl)ccc2[N+](=O)[O-])cc1 returned Apaf-1 inh 9.1, PAFAH2 FP inh 56.0*, PAFAH1B2 inh 5.2, TDP2 absorb -2.2, PAFAH1B3 FP inh 2.8 and PAFAH2 FP conf 37.8*.
Screening C=CCN1C(=O)c2n[nH]c(COC)c2C1c1ccc(F)cc1 (stereo unspecified) returned TDP2 absorb -2.0.
For O=C(COC(=O)CCCN1C(=O)c2cccc3cccc(c23)C1=O)Nc1cccc(Br)c1 the results were Apaf-1 inh 12.5, PAFAH2 FP inh 56.2*, PAFAH1B2 inh 6.5, TDP2 absorb -11.7, PAFAH1B3 FP inh 3.8 and PAFAH2 FP conf 24.5.
`O=C1CCC/C=C/C[C@H](CC(=O)N(CCO)Cc2ccccc2)C(=O)N[C@@H](Cc2ccccc2)CO1` gave Apaf-1 inh 7.4, PAFAH2 FP inh 45.4*, PAFAH1B2 inh 5.0, TDP2 absorb 2.2, PAFAH1B3 FP inh -7.4 and PAFAH2 FP conf 29.4.
`CC1(C)OC(=O)C(=Cc2ccc(-c3ccc(Cl)c(C(=O)O)c3)o2)C(=O)O1` gave Apaf-1 inh 0.6, PAFAH2 FP inh 8.5, PAFAH1B2 inh 4.2, TDP2 absorb 5.3 and PAFAH1B3 FP inh 10.4.
`CCOc1ccc(C(=O)NCC(=O)OCC(=O)NC2CCCC2)cc1` gave Apaf-1 inh -15.9, PAFAH2 FP inh 36.3*, PAFAH1B2 inh 5.2, TDP2 absorb 5.4, PAFAH1B3 FP inh 10.1 and PAFAH2 FP conf 21.4.
Screening Cc1ccc(C2=N/C(=C\N3CCCCC3)C(=O)O2)cc1 returned Apaf-1 inh 3.8, PAFAH2 FP inh 9.1, PAFAH1B2 inh 0.1, TDP2 absorb -0.4 and PAFAH1B3 FP inh 3.4.
`O=C1CC(=O)Nc2cc(S(=O)(=O)N3CCOc4ccc(Cl)cc43)ccc2N1` gave Apaf-1 inh 5.9, PAFAH2 FP inh 45.2*, PAFAH1B2 inh 1.9, TDP2 absorb -5.1, PAFAH1B3 FP inh -2.0 and PAFAH2 FP conf 39.8*.
O=C1C(NS(=O)(=O)c2ccc(Br)cc2)=C(N2CCCCC2)C(=O)c2ccccc21 was read as Apaf-1 inh 36.5, PAFAH2 FP inh 6.2, PAFAH1B2 inh 7.6, TDP2 absorb -7.7 and PAFAH1B3 FP inh 12.4.
For COC(=O)c1cc2c(c3c4cc(C)ccc4n(S(=O)(=O)c4ccc(C)cc4)c13)C(=O)N(Cc1ccccc1OC)C2 the results were TDP2 absorb 0.3.
